Consider 2 compounds from publication PMC3607822 (The Journal of General Physiology, 2013).

Assay [1] has as its system tandem A3//N7R-A,613X heterodimer channels. The experiment in a line: Inside-out patch clamp, A3 WT//A3 N7R-A,613X tandem dimers. In kind it is biochemical, human. As to conditions: from K1/2 and h before and after PIP3. (In patch-clamp work, channel activity is measured electrically.)
Assay [2] has as its target GST fusion of CNGA3 C-terminal region (A3C, amino acids 612–694) (Homo sapiens, UniProt Q16281). The experiment in a line: In vitro PIP3-agarose bead pull-down, A3C. It is filed as binding. As to conditions: PIP3-agarose beads, anti-GST immunoblot; not quantitative. In outline: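 Recombinant GST fusions of channel fragments expressed in E. coli and purified; soluble fraction kept after 20,000 g, 4°C, 30 min. Protein (2 µg/ml) rocked with PIP3- or control agarose beads, 2 h, 4°C, in 10 mM Hepes pH 7.4, 50 mM NaCl, 2 mM EDTA, 0.25% Triton X-100, 0.25% NP-40. Five washes, elution in sample buffer, reducing SDS gel, anti-GST (1:2,000, overnight) immunoblot, chemiluminescence; […].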
Background: A western blot detects proteins with antibodies after separation by electrophoresis.

Assay [3] concerns the target T1, CNGA3 C7K/R-A (K624A, K629A, R643A, R646A, K657A, K659A, R661A) channels (Homo sapiens, UniProt Q16281, K624A/K629A/K657A/K659A/R643A/R646A/R661A).
T1 sequence (Q16281 1-694 K624A/K629A/R643A/R646A/K657A/K659A/R661A): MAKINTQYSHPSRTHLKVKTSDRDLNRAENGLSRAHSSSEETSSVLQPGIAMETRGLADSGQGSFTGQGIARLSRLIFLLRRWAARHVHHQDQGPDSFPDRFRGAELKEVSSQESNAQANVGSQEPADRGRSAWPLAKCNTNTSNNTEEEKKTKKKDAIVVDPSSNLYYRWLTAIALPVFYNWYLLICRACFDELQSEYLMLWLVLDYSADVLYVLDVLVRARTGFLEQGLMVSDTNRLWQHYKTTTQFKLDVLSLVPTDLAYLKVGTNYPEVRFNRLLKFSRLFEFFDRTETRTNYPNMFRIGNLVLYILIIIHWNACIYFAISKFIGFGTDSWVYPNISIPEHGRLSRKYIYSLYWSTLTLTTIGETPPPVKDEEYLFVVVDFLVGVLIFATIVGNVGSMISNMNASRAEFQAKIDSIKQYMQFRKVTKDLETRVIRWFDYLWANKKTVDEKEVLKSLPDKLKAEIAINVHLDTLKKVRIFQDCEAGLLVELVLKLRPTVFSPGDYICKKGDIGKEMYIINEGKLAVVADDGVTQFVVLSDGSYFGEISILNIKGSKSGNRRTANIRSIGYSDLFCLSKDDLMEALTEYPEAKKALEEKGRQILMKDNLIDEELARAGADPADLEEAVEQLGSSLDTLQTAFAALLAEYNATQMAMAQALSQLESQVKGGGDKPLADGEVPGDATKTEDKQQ
The assay can be described thus: Inside-out patch clamp, CNGA3 C7K/R-A. In kind it is biochemical.

The target of assay [4] is T2, CNGA3 RR-QQ (R643Q, R646Q) channels (Homo sapiens, UniProt Q16281, R643Q/R646Q).
T2 sequence (Q16281 1-694 R643Q/R646Q): T1 sequence (Q16281 1-694 K624A/K629A/R643A/R646A/K657A/K659A/R661A) with A624K, A629K, A643Q, A646Q, A657K, A659K, A661R
The assay can be described thus: Inside-out patch clamp, CNGA3 RR-QQ. It is filed as biochemical.

The target in assay [5] is T3, CNGA3 RR-EE (R643E, R646E) channels (Homo sapiens, UniProt Q16281, R643E/R646E).
T3 sequence (Q16281 1-694 R643E/R646E): T1 sequence (Q16281 1-694 K624A/K629A/R643A/R646A/K657A/K659A/R661A) with A624K, A629K, A643E, A646E, A657K, A659K, A661R
The experiment in a line: Inside-out patch clamp, CNGA3 RR-EE. In kind it is biochemical.

Assay [6] has as its target CNGA3 ΔN (2-156), 613X channels (Homo sapiens, UniProt Q16281). The experiment in a line: Inside-out patch clamp, CNGA3 ΔN. In kind it is biochemical.
The target in assay [7] is CNGA3 N7R-A (R72A, R75A, R81A, R82A, R86A, R101A, R103A) channels (Homo sapiens, UniProt Q16281, R101A/R103A/R72A/R75A/R81A/R82A/R86A). The experiment in a line: Inside-out patch clamp, CNGA3 N7R-A. It is filed as biochemical.
Setting [8] is: read-out: K1/2 cGMP, +80 mV, no PIPn.

Where a chain is given by its changes, count along the chain named.

Consider “phosphatidylinositol (3,4,5)-trisphosphate [PIP3]”, for which, in assay [1], the “change in the energetics of channel opening produced by PIP3 (ΔΔG)” value came to 1.29 ± 0.08 kcal/mol. Moreover, the “in vitro PIP3 binding” value in assay [2] was “binding was observed”.
For orientation: Hill coefficient means the slope factor of the fitted curve. Consider `Nc1nc2c(ncn2[C@@H]2O[C@@H]3COP(=O)(O)O[C@H]3[C@H]2O)c(=O)[nH]1` [cGMP, cyclic guanosine monophosphate], for which the Hill coefficient in assay [3] (cGMP activation) is recorded as 2.00 ± 0.00 (6); in assay [4] (cGMP activation), 2.00 ± 0.00 (3); in assay [5] (cGMP activation) it was 1.95 ± 0.05 (4); in assay [6] (cGMP activation), 1.66 ± 0.10 (6); in assay [7] (cGMP activation), 1.59 ± 0.18 (4). For the same compound, the EC50 came out at 9.37 ± 0.29 µM in assay [3] (setting [8]); 7.45 ± 0.63 µM in assay [4] (setting [8]); 8.29 ± 0.47 µM in assay [5] (setting [8]); 15.8 ± 2.8 µM in assay [6] (setting [8]); 8.89 ± 1.15 µM in assay [7] (setting [8]). The “Po max cGMP” value in assay [3] (saturating cGMP) is listed as 0.92 ± 0.01 (4); in assay [4] (saturating cGMP), 0.94 ± 0.01 (3); in assay [5] (saturating cGMP), 0.93 ± 0.03 (4).
